From ChEMBL document CHEMBL5620424, “Design, synthesis and evaluation of novel 2-phenyl-3-(1H-pyrazol-4-yl)pyridine positive allosteric modulators for the M4 mAChR” (Eur J Med Chem, 2023)

Key:
[1] = target: T1, Muscarinic acetylcholine receptor M4 (Homo sapiens) (UniProt P08173); test: Positive allosteric modulation at human M4 mAChR expressed in Flp-In-CHO cells co-expressing CAMYEL biosensor assessed as change in maximum ACh-mediated response at 10 uM incubated for 5 mins by BRET assay relative to control; assay type: cell-based
T1 sequence (whole entry): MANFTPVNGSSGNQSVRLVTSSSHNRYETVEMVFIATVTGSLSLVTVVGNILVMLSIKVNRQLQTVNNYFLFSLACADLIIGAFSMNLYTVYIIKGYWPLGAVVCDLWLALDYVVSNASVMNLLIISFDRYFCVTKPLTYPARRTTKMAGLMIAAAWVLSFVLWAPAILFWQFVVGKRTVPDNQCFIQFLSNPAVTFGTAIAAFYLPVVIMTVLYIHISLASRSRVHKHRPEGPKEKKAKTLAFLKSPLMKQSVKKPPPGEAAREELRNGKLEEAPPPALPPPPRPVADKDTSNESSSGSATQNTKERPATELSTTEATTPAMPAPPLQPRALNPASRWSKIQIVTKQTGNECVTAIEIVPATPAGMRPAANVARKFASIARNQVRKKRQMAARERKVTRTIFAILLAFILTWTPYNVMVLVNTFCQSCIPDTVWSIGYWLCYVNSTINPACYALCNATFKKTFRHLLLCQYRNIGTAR
In short: (§1)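 FlpInCHO cells stably expressing human M4 mAChR, transiently transfected with CAMYEL cAMP BRET biosensor (60 ng/well, PEI), assayed 48 h later in HBSS pH 7.4. Full ACh concentration-response curve alone or with modulator at 1 or 10 μM, co-added with coelenterazine h (5 μM), 5 min, 37 °C. Three-parameter logistic fit; ACh curve values subtracted from ACh+modulator values. Δbaseline and ΔEmax given as % of maximal ACh response without modulator. 4 experiments in duplicate, SEM pooled.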

[2] = target: T1, Muscarinic acetylcholine receptor M4 (Homo sapiens); test: […] human M4 mAChR expressed in Flp-In-CHO cells co-expressing CAMYEL biosensor assessed as change in baseline response at 10 uM incubated for 5 mins by BRET assay relative to control; assay type: cell-based; in short: as §1
[3] = target: T1, Muscarinic acetylcholine receptor M4 (Homo sapiens); test: Positive allosteric modulation at human M4 mAChR expressed in Flp-In-CHO cells co-expressing CAMYEL biosensor assessed as change in ACh-mediated response incubated for 5 mins by BRET assay; assay type: cell-based; conditions: filed as positive allosteric modulator; in short: as §1
[4] = target: T1, Muscarinic acetylcholine receptor M4 (Homo sapiens); test: Displacement of 3[H]-NMS from human M4 mAChR expressed in Flp-In-CHO cells assessed as binding co-operativity (log alpha) incubated for 6 hrs in presence of ACh by microbeta2 plate reader assay; assay type: cell-based; conditions: filed as positive allosteric modulator
In short: (§2)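 Intact FlpInCHO-hM4 cells, 20,000/well grown overnight, in HBSS pH 7.4 with [3H]-NMS 0.5 nM, ACh (0.01 μM–10 mM) and modulator (0.1–10 μM), shaken 6 h at room temperature. Washed with ice-cold 0.9% NaCl, then scintillation counting. Nonspecific binding defined with 10 μM atropine. pKB and log α(ACh) from global fit to allosteric ternary complex model, with log α′(NMS) fixed at –3 under strong negative cooperativity. 4–5 experiments in duplicate.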

[5] = target: T1, Muscarinic acetylcholine receptor M4 (Homo sapiens); test: Positive allosteric modulation at Rluc-tagged human M4 mAChR expressed in Flp-In-CHO cells co-expressing eYFP-tagged beta-arrestin 2 assessed as ACh-mediated beta-arrestin 2 recruitment co-operativity (log alpha beta) incubated for 5 mins by luminometry; assay type: cell-based; conditions: filed as positive allosteric modulator
In short: (§3)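 FlpInCHO cells co-transfected with human M4-Rluc8 (20 ng/well) and β-arrestin-2-eYFP (80 ng/well) using PEI, assayed after 48 h. Coelenterazine h (5 μM) preincubated 5 min, then ACh plus modulator ranges for 5 min at 37 °C; BRET at 475/535 nm. Fit to simplified operational model with slope 1 and KB fixed from binding. 4–5 experiments in duplicate.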

[6] = target: T1, Muscarinic acetylcholine receptor M4 (Homo sapiens); test: Positive allosteric modulation at Rluc-tagged human M4 mAChR expressed in Flp-In-CHO cells co-expressing eYFP-tagged beta-arrestin 2 assessed as efficacy of ACh-mediated beta-arrestin 2 recruitment (log tau B) incubated for 5 mins by luminometry; assay type: cell-based; conditions: filed as positive allosteric modulator; in short: as §3
[7] = target: T1, Muscarinic acetylcholine receptor M4 (Homo sapiens); test: Positive allosteric modulation at human M4 mAChR expressed in Flp-In-CHO cells co-expressing CAMYEL biosensor assessed as ACh-mediated cAMP signalling co-operativity (log alpha beta) incubated for 5 mins by BRET assay; assay type: functional, cell-based; conditions: filed as positive allosteric modulator
In short: (§4)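 CAMYEL-transfected FlpInCHO-hM4 cells (48 h post-transfection) given ACh and modulator concentration ranges in full interaction design, 5 min at 37 °C; BRET read with coelenterazine h. Fit to complete operational model of allosterism and agonism with ACh KA and modulator KB fixed from binding assays. Gives log τB and log αβ. 4–5 experiments in duplicate.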

[8] = target: T1, Muscarinic acetylcholine receptor M4 (Homo sapiens); test: Displacement of 3[H]-NMS from human M4 mAChR expressed in Flp-In-CHO cells assessed as binding constant incubated for 6 hrs by microbeta2 plate reader assay; assay type: cell-based; conditions: filed as positive allosteric modulator; in short: as §2
[9] = target: T1, Muscarinic acetylcholine receptor M4 (Homo sapiens); test: Positive allosteric modulation at human M4 mAChR expressed in Flp-In-CHO cells co-expressing CAMYEL biosensor assessed as efficacy of ACh-mediated cAMP signalling (log tau B) incubated for 5 mins by BRET assay; assay type: functional, cell-based; conditions: filed as positive allosteric modulator; in short: as §4
[10] = filed as positive allosteric modulator

Emax [1, 10] [%] | Activity [2] [%] | deltapEC50 [3] | Activity [2, 10] [%] | log(activity) [4] | log(activity) [5] | log(activity) [6] | log(activity) [7] | Emax [1] [%] | pKb [8] | log(activity) [9] | SMILES
52.5 | 5.53 | 0.6 | – | – | – | – | – | – | – | – | Cc1ccc(-c2cnn(CC3CCN(C(=O)OC(C)(C)C)CC3)c2)c(-c2ccc3c(c2)C(=O)N(C)C3)n1
61.3 | – | 1.99 | 78.2 | – | – | – | – | – | – | – | CNC(=O)c1cccc(-c2nc(C)ccc2-c2cnn(CC3CCCC3)c2)c1
– | – | -0.34 | 48.5 | 1.41 | 0.94 | 0.07 | 1.81 | 35.1 | 4.55 | -0.74 | CN1Cc2ccc(-c3nccnc3-c3cnn(CC4CCCC4)c3)cc2C1=O
66.6 | – | 1.49 | 90.6 | – | – | – | – | – | – | – | CN1Cc2ccc(-c3ccncc3-c3cnn(CC4CCCC4)c3)cc2C1=O
47.1 | – | 1.16 | 86.7 | – | – | – | – | – | – | – | Cc1ccc(-c2cnn(CC3CCOCC3)c2)c(-c2ccc3c(c2)C(=O)N(C)C3)n1
56.8 | – | 0.17 | 47.2 | – | – | – | – | – | – | – | CN1Cc2ccc(-c3cnccc3-c3cnn(CC4CCCC4)c3)cc2C1=O
69.6 | – | 1.64 | 102 | 1.95 | 1.29 | 0.64 | 2.22 | – | 5.84 | -0.54 | Cc1ccc(-c2cnn(CC3CC3)c2)c(-c2ccc3c(c2)C(=O)N(C)C3)n1
– | 6.49 | 0.63 | – | – | – | – | – | 25.6 | – | – | CN1Cc2ccc(-c3ccccc3-c3cnn(CC4CCCC4)c3)cc2C1=O
53.5 | – | 1.35 | 51.7 | – | – | – | – | – | – | – | Cc1ccc(-c2cnn(CC3CCCC3)c2)c(-c2cccc(N)c2)n1
– | 24.5 | 1.06 | – | – | – | – | – | 13.9 | – | – | Cc1ccc(-n2cc(CC3CCCC3)nn2)c(-c2ccc3c(c2)C(=O)N(C)C3)n1
73.3 | – | 2.57 | 89.7 | – | – | – | – | – | – | – | Cc1ccc(-c2cnn(CC3CCCC3)c2)c(-c2ccc3c(c2)C(=O)NC3)n1
– | 13.7 | 0.57 | – | – | – | – | – | 27 | – | – | Cc1ccc(-c2cnn(C)c2)c(-c2ccc3c(c2)C(=O)N(C)C3)n1
63.8 | – | 1.87 | 77.1 | – | – | – | – | – | – | – | Cc1ccc(-c2cnn(Cc3ccccc3)c2)c(-c2ccc3c(c2)C(=O)N(C)C3)n1
80.6 | – | 1.31 | 88.1 | – | – | – | – | – | – | – | Cc1ccc(-c2cnn(CC3CCCC3)c2)c(-c2ccc(N)cc2)n1
41.6 | 13 | 0.88 | – | 2.18 | 2.09 | 0.51 | 2.47 | – | 5.33 | -0.81 | CN1Cc2ccc(-c3ncccc3-c3cnn(CC4CCCC4)c3)cc2C1=O
– | 4.76 | 0.58 | – | – | – | – | – | 3.58 | – | – | Cc1ccc(-c2ccc3c(c2)C(=O)N(C)C3)c(-c2cnn(CC3CCOCC3)c2)n1
65.6 | – | 1.33 | 77.3 | – | – | – | – | – | – | – | Cc1ccc(-c2cnn(CC3CCCC3)c2)c(-c2cccc(C(N)=O)c2)n1
50.5 | – | 2.11 | 83.3 | – | – | – | – | – | – | – | CCCN1Cc2ccc(-c3nc(C)ccc3-c3cnn(CC4CCCC4)c3)cc2C1=O
57.7 | – | 1.63 | 52.2 | – | – | – | – | – | – | – | CC(=O)Nc1cccc(-c2nc(C)ccc2-c2cnn(CC3CCCC3)c2)c1
– | 18.6 | 1.24 | – | – | – | – | – | 39 | – | – | Cc1ccc(-c2cnn(CC3CCCC3)c2)c(-c2ccc3c(c2)NC(=O)C3)n1
– | 20 | 1.07 | – | – | – | – | – | 11.8 | – | – | Cc1ccc(-c2cn(CC3CCCC3)nn2)c(-c2ccc3c(c2)C(=O)N(C)C3)n1
63.9 | – | 0.73 | 106 | 1.92 | 1.1 | 0.56 | 2.01 | – | 6.11 | -0.88 | Cc1ccc(-c2cnn(CC3CCCCC3)c2)c(-c2ccc3c(c2)C(=O)N(C)C3)n1
74 | – | 1.05 | 124 | – | – | – | – | – | – | – | Cc1ccc(-c2cnn(CC3CCC3)c2)c(-c2ccc3c(c2)C(=O)N(C)C3)n1
84.8 | – | 1.36 | 108 | – | – | – | – | – | – | – | Cc1ccc(-c2cnn(CC(C)C)c2)c(-c2ccc3c(c2)C(=O)N(C)C3)n1
– | 32.1 | 1.15 | – | 1.98 | 1.87 | 0.87 | 2.46 | 21.8 | 4.68 | 0.04 | Cc1ccc(-c2cnn(CC3CCCC3)c2)c(-c2ccccc2)n1
97.7 | 33.2 | 0.25 | – | 1.47 | 1.06 | -0.83 | 2.03 | – | 4.49 | -0.58 | Cc1ccc(-c2cnn(CC3CCCC3)c2)c(-c2cccc(C(=O)N(C)C)c2)n1
